# Measured values collected from several papers.
# Lines come from different studies, so protocols differ.
# Target: Dual specificity protein kinase TTK (TTK, Homo sapiens, UniProt P33981)
# Sequence (P33981 1-857, as in one of the studies): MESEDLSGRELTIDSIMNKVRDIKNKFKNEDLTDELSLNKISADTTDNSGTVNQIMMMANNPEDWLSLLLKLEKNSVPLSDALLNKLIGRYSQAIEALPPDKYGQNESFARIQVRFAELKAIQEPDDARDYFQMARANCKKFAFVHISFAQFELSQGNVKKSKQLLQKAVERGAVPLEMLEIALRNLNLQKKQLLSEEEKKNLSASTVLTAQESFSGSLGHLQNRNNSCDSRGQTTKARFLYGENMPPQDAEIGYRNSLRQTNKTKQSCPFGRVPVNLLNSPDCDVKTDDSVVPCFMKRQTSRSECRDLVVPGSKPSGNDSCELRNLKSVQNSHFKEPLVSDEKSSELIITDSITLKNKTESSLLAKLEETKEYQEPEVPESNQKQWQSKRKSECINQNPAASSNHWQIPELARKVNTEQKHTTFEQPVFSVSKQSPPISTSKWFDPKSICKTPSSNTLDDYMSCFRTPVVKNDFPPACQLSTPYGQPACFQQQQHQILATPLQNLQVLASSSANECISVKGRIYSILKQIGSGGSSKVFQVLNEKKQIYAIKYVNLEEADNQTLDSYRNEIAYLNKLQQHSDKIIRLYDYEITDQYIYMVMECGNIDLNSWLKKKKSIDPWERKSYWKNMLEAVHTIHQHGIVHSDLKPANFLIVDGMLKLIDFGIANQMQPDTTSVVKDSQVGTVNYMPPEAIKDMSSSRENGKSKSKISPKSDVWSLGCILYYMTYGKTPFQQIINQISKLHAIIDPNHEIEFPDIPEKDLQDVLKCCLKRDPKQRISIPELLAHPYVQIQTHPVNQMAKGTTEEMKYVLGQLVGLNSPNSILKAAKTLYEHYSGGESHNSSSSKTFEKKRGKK
Compound,observed,method,tested at,remaining binding
CCCCN(CCCC)C(=O)CN1C[C@H](c2cc(OC)c3c(c2)OCO3)[C@@H](C(=O)O)[C@@H]1CC(C)(C)CCC,cell-free assay,competition with immobilised ligand,1 µM,100%
Cc1cnc(Nc2ccc(C(=O)N3CCC(N4CCCC4)CC3)cc2)nc1-c1cc2ccccc2s1,binding,competition with immobilised ligand,1 µM,26%
C[C@@H](c1ccc(-n2cnc3c(N)ncnc32)cc1)N1CCc2nn(C)c(Cc3ccccc3)c2C1=O,binding,competition with immobilised ligand,0.1 µM,85%
CN(C)c1nccc(-c2cnn3ncccc23)n1,binding,,1 µM,100%
O=C(NCCCN1CCOCC1)c1ccc(Nc2ncc(Cl)c(-c3ccc(Cl)s3)n2)cc1,binding,competition with immobilised ligand,1 µM,58%
N[C@H]1CCN(c2nccc(-c3cnn4ncccc34)n2)C1,binding,,1 µM,93%
O=C(c1ccc(Nc2ncc(Cl)c(-c3cc4ccccc4s3)n2)cc1)N1CCC(N2CCCC2)CC1,binding,competition with immobilised ligand,1 µM,41%
N#CC1(c2ccccn2)CCN(Cc2cc(C(=O)N3CCCC3)c(=O)n3ccccc23)CC1,cell-free assay,competition with immobilised ligand,1 µM,98%
CN(c1nccc(-c2cnn3ncccc23)n1)C1CC1,binding,,1 µM,69%
CCC(=O)N[C@H]1CC[C@@H](C(=O)N(C)c2ccc(-c3nc4ccccc4o3)cc2)C1,cell-free assay,competition with immobilised ligand,1 µM,100%
FC(F)(F)Oc1cccc(-c2cnc3ccc(-c4ccncc4)nn23)c1,binding,competition with immobilised ligand,5 µM,53%
COc1cnc(Nc2cccc(S(N)(=O)=O)c2)nc1N1CCN(c2ccccc2)CC1,binding,competition with immobilised ligand,1 µM,83%
O=C(NCC1CCOCC1)c1n[nH]cc1NC(=O)c1c(F)cccc1F,binding,competition with immobilised ligand,1 µM,84%
C=CC(=O)N1CCC(C(=O)NCC(=O)N2CCN(c3nc(-c4cnc(N)nc4C(F)F)nc(N4CCOCC4)n3)CC2)CC1,binding,competition with immobilised ligand,1 µM,92%
CSc1cccnc1N1CCN(Cc2nc3ccccc3[nH]2)CC1,cell-free assay,competition with immobilised ligand,1 µM,98%
Cc1cnn2ncc(-c3ccnc(N(C)C)n3)c2c1,binding,,1 µM,100%
CO[C@@H](C)c1c(Nc2ccc([C@@H](N(C)C(=O)C3CCS(=O)(=O)CC3)C(F)(F)F)cc2)cnc2cc(Cl)nn12,cell-free assay,competition with immobilised ligand,1 µM,100%
CCN1CCN(Cc2ccc(C(=O)Nc3ccc(C)c(Oc4ccc5c(c4)CC(=O)N5)c3)cc2C(F)(F)F)CC1,binding,competition with immobilised ligand,1 µM,100%
C[C@H]1CCN(c2nccc(-c3cnn4ncccc34)n2)C1,binding,,1 µM,34%
COc1ccc2c(c1)O[C@H](c1ccc(OC)c(OC)c1)C[C@@H]2NC(=O)C1(c2ccc3c(c2)OC(F)(F)O3)CC1,cell-free assay,competition with immobilised ligand,1 µM,100%
